Numbered stars: 1 amine (or outer) side, 2 acyl side, 3 side chain; on linkers, the order of the positions; unused ones are H or OH. Bridge positions count the residues as written; N and C are the ends. Square brackets hold non-standard residues; d marks the D form. Peptide text beside a SMILES is read from it. * marks the point of attachment. Tyr(Nα-carbamoyl) = NC(=O)N[C@@H](Cc1ccc(O)cc1)C(=O)*; X3 = C[C@H](c1c[nH]c2ccccc12)[C@@H](N[*:1])C(=O)[*:2]; Trp(βS-Me) = C[C@@H](c1c[nH]c2ccccc12)[C@H](N)C(=O)O
Columns and labels:
[1] = target: Somatostatin receptor type 4 (Homo sapiens, UniProt P31391); test: Binding affinity towards human somatostatin receptor type 4 using [125I][Leu8,D-Trp22,Tyr25]SRIF-28 as radioligand.
Chain of Somatostatin receptor type 4 (P31391 whole entry): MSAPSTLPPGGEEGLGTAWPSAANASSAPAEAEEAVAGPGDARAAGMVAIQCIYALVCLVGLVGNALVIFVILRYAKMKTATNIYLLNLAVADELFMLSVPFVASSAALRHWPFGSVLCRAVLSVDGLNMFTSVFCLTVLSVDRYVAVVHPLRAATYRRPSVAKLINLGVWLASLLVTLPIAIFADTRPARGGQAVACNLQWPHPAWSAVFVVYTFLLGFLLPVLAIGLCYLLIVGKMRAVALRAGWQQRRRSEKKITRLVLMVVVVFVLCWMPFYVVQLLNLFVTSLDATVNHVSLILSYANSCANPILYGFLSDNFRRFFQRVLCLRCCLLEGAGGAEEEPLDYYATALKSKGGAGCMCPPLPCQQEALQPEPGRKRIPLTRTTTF

[2] = target: Somatostatin receptor type 2 (Homo sapiens, UniProt P30874); test: Binding affinity towards human somatostatin receptor type 2 using [125I][Leu8,D-Trp22,Tyr25]SRIF-28 as radioligand.
Chain of Somatostatin receptor type 2 (P30874 whole entry): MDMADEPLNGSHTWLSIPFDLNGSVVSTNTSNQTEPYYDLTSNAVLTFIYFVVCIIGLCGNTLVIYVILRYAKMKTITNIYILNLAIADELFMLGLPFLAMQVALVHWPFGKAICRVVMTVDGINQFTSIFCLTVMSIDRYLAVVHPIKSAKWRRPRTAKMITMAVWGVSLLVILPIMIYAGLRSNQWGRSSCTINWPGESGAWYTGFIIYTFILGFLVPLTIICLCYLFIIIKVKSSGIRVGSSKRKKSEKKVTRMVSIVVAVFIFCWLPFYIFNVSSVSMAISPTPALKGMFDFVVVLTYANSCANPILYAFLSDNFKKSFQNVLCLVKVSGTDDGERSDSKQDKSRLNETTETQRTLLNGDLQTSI
Summary of the method: (§1)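 Receptor autoradiography on 20-µm cryostat sections of pellets of cells stably expressing the cloned human receptor. Cell hosts: sst1 CHO-K1, sst2 CCL39, sst3 CCL39, sst5 CHO-K1. Sections were incubated with radioligand at 30 000 cpm/100 µL and displaced by unlabeled peptide from 0.1 to 1000 nM. SRIF-28 was run in parallel as control. IC50 was obtained by computer-assisted image quantification against calibrated isotope tissue standards.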

[3] = target: Somatostatin receptor type 5 (Homo sapiens, UniProt P35346); test: Binding affinity towards human somatostatin receptor type 5 using [125I][Leu8,D-Trp22,Tyr25]SRIF-28 as radioligand.; summary of the method: as §1
Chain of Somatostatin receptor type 5 (P35346 whole entry): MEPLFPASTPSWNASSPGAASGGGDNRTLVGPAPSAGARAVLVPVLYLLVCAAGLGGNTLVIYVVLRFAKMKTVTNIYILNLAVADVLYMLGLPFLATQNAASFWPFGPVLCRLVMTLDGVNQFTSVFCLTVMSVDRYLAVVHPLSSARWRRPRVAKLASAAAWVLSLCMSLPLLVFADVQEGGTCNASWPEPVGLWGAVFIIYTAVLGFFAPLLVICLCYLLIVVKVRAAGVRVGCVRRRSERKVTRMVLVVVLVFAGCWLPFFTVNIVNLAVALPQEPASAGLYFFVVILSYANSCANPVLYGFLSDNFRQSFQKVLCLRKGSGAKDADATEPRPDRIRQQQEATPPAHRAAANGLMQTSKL

[4] = target: Somatostatin receptor type 1 (Homo sapiens, UniProt P30872); test: Binding affinity towards human somatostatin receptor type 1 using [125I][Leu8,D-Trp22,Tyr25]SRIF-28 as radioligand.; summary of the method: as §1
Chain of Somatostatin receptor type 1 (P30872 whole entry): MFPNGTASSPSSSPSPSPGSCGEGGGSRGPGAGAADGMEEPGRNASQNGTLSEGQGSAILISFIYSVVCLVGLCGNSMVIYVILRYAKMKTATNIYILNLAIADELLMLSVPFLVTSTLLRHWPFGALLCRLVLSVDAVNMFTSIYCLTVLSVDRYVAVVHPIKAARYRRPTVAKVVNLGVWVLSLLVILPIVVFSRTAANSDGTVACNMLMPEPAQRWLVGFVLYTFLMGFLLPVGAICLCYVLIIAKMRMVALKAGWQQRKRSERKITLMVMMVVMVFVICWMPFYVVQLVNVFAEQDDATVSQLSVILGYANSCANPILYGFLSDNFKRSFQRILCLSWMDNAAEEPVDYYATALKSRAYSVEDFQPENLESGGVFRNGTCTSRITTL

[5] = target: Somatostatin receptor type 3 (Homo sapiens, UniProt P32745); test: Binding affinity towards human somatostatin receptor type 3 using [125I][Leu8,D-Trp22,Tyr25]SRIF-28 as radioligand.; summary of the method: as §1
Chain of Somatostatin receptor type 3 (P32745 whole entry): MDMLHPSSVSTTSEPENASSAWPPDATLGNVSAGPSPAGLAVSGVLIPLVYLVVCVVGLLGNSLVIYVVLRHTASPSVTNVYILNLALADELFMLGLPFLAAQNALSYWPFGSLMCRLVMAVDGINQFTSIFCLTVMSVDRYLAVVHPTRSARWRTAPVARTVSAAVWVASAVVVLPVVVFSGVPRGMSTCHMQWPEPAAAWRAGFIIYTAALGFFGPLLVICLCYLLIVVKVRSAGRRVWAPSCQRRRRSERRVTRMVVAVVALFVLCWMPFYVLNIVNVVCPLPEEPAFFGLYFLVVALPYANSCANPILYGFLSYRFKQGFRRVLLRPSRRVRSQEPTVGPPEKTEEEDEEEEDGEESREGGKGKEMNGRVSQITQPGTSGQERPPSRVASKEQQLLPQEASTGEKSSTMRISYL

Compound	IC50 [1]	IC50 [2]	IC50 [3]	IC50 [4]	IC50 [5]
COC(=O)[C@H](CCCN=C(N)N)NC(=O)CCCc1c(-c2ccccc2)[nH]c2c(F)cc(F)cc12	4.2 nM	–	–	–	–
C[C@@H]1NC(=O)[C@H](Cc2ccccc2)NC(=O)[C@@H](NC(=O)[C@@H](N)Cc2ccc(O)c(I)c2)CSSC[C@@H](C(=O)O)NC(=O)[C@H](Cc2ccccc2)NC(=O)[C@H]([C@@H](C)O)NC(=O)[C@H](CCCCN)NC(=O)[C@H](Cc2c[nH]c3ccccc23)NC1=O	3.5 nM	> 1000 nM	> 1000 nM	> 1000 nM	1020 nM
C[C@@H]1NC(=O)[C@H](Cc2ccccc2)NC(=O)[C@@H](NC(=O)[C@@H](N)Cc2ccc(O)cc2)CSSC[C@@H](C(=O)O)NC(=O)[C@H](Cc2ccccc2)NC(=O)[C@H]([C@@H](C)O)NC(=O)[C@H](CCCCN)NC(=O)[C@@H]([C@@H](C)c2c[nH]c3ccccc23)NC1=O	5.6 nM	46 nM	–	> 1000 nM	381 nM
C[C@@H]1NC(=O)[C@H](Cc2ccccc2)NC(=O)[C@@H](N)CSSC[C@@H](C(=O)O)NC(=O)[C@H](Cc2ccccc2)NC(=O)[C@H]([C@@H](C)O)NC(=O)[C@H](CCCCN)NC(=O)[C@H](Cc2c[nH]c3ccccc23)NC1=O	–	–	–	> 1000 nM	–
C[C@@H]1NC(=O)[C@H](Cc2ccccc2)NC(=O)[C@@H](N)CSSC[C@@H](C(=O)O)NC(=O)[C@H](Cc2ccccc2)NC(=O)[C@H]([C@@H](C)O)NC(=O)[C@H](CCCCN)NC(=O)[C@@H](Cc2c[nH]c3ccccc23)NC1=O	–	–	–	> 1000 nM	–
C[C@@H](O)[C@@H]1NC(=O)[C@H](CCCCN)NC(=O)[C@H](Cc2c[nH]c3ccccc23)NC(=O)[C@H](Cc2ccccc2)NC(=O)[C@H](Cc2ccccc2)NC(=O)[C@@H](N)CSSC[C@@H](C(=O)O)NC(=O)[C@H](Cc2ccccc2)NC1=O (H-CFFWKTFC-OH; disulfide 1-8)	0.7 nM	130 nM	14 nM	5.3 nM	13 nM
C[C@@H](O)[C@@H]1NC(=O)[C@H](CCCCN)NC(=O)[C@H]([C@@H](C)c2c[nH]c3ccccc23)NC(=O)[C@H](Cc2ccccc2)NC(=O)[C@H](Cc2ccccc2)NC(=O)[C@@H](N)CSSC[C@@H](C(=O)O)NC(=O)[C@H](Cc2ccccc2)NC1=O (H-CFF[Trp(βS-Me)]KTFC-OH; disulfide 1-8)	1.8 nM	27 nM	221 nM	21 nM	330 nM
C[C@H](c1c[nH]c2ccccc12)[C@H]1NC(=O)[C@H](Cc2ccccc2)NC(=O)[C@H](Cc2ccccc2)NC(=O)[C@@H](N)CSSC[C@@H](C(=O)O)NC(=O)[C@H](Cc2ccccc2)NC(=O)[C@H]([C@@H](C)O)NC(=O)[C@H](CCCCN)NC1=O (H-CFF[X3]KTFC-OH; disulfide 1-8)	4 nM	40 nM	42 nM	49 nM	53 nM
C[C@@H](O)[C@@H]1NC(=O)[C@H](CCCCN)NC(=O)[C@@H](Cc2c[nH]c3ccccc23)NC(=O)[C@H](Cc2ccccc2)NC(=O)[C@H](Cc2ccccc2)NC(=O)[C@@H](N)CSSC[C@@H](C(=O)O)NC(=O)[C@H](Cc2ccccc2)NC1=O (H-CFF[dW]KTFC-OH; disulfide 1-8)	1.8 nM	41 nM	46 nM	27 nM	13 nM
C[C@@H](O)[C@@H]1NC(=O)[C@H](CCCCN)NC(=O)[C@H]([C@@H](C)c2c[nH]c3ccccc23)NC(=O)[C@H](Cc2ccccc2)NC(=O)[C@H](Cc2ccccc2)NC(=O)[C@@H](NC(=O)[C@@H](N)Cc2ccc(O)cc2)CSSC[C@@H](C(=O)O)NC(=O)[C@H](Cc2ccccc2)NC1=O (H-YCFF[Trp(βS-Me)]KTFC-OH; disulfide 2-9)	0.9 nM	48 nM	–	88 nM	116 nM

Now from value to compound:

IC50 [1]	IC50 [2]	IC50 [3]	IC50 [4]	IC50 [5]	Compound
8.8 nM	> 1000 nM	990 nM	> 1000 nM	325 nM	C[C@@H](O)[C@@H]1NC(=O)[C@H](CCCCN)NC(=O)[C@H](Cc2c[nH]c3ccccc23)NC(=O)[C@H](Cc2ccc(N)cc2)NC(=O)[C@H](Cc2ccccc2)NC(=O)[C@@H](NC(=O)[C@H](Cc2ccc(O)c(I)c2)NC(N)=O)CSSC[C@@H](C(=O)O)NC(=O)[C@H](Cc2ccccc2)NC1=O
1.8 nM	25.7 nM	20.3 nM	117 nM	35.7 nM	C[C@@H](O)[C@@H]1NC(=O)[C@H](CCCCN)NC(=O)[C@@H](Cc2c[nH]c3ccccc23)NC(=O)[C@H](Cc2ccc(O)cc2)NC(=O)[C@H](Cc2ccccc2)NC(=O)[C@@H](N)CSSC[C@@H](C(=O)O)NC(=O)[C@H](Cc2ccccc2)NC1=O
2.1 nM	561 nM	–	99 nM	> 1000 nM	C[C@@H](O)[C@@H]1NC(=O)[C@H](CCCCN)NC(=O)[C@H](Cc2c[nH]c3ccccc23)NC(=O)[C@H](CCCN)NC(=O)[C@H](Cc2ccccc2)NC(=O)[C@@H](NC(=O)[C@H](Cc2ccc(O)cc2)NC(N)=O)CSSC[C@@H](C(=O)O)NC(=O)[C@H](Cc2ccccc2)NC1=O
1.3 nM	54 nM	63 nM	27 nM	22 nM	C[C@@H](O)[C@@H]1NC(=O)[C@H](CCCCN)NC(=O)[C@H](Cc2c[nH]c3ccccc23)NC(=O)[C@H](Cc2ccc(O)cc2)NC(=O)[C@H](Cc2ccccc2)NC(=O)[C@@H](N)CSSC[C@@H](C(=O)O)NC(=O)[C@H](Cc2ccccc2)NC1=O
–	–	–	–	> 1000 nM	C[C@@H](O)[C@@H]1NC(=O)[C@H](CCCCN)NC(=O)[C@H](Cc2c[nH]c3ccccc23)NC(=O)[C@H](Cc2ccc(N)cc2)NC(=O)[C@H](Cc2ccccc2)NC(=O)[C@@H](N)CSSC[C@@H](C(=O)O)NC(=O)[C@H](Cc2ccccc2)NC1=O
–	–	–	> 1000 nM	–	C[C@@H](O)[C@@H]1NC(=O)[C@H](CCCCN)NC(=O)[C@@H](Cc2c[nH]c3ccccc23)NC(=O)[C@H](Cc2ccc(N)cc2)NC(=O)[C@H](Cc2ccccc2)NC(=O)[C@@H](NC(N)=O)CSSC[C@@H](C(=O)O)NC(=O)[C@H](Cc2ccc(O)cc2)NC1=O
–	> 1000 nM	–	–	–	C[C@@H](O)[C@@H]1NC(=O)[C@H](CCCCN)NC(=O)[C@H](Cc2c[nH]c3ccccc23)NC(=O)[C@H](Cc2ccc(N)cc2)NC(=O)[C@H](Cc2ccccc2)NC(=O)[C@@H](NC(N)=O)CSSC[C@@H](C(=O)O)NC(=O)[C@H](Cc2ccc(O)cc2)NC1=O
–	–	–	> 1000 nM	–	C[C@@H]1NC(=O)[C@H](Cc2ccccc2)NC(=O)[C@@H](NC(=O)[C@@H](N)Cc2ccc(O)cc2)CSSC[C@@H](C(=O)O)NC(=O)[C@H](Cc2ccccc2)NC(=O)[C@H]([C@@H](C)O)NC(=O)[C@H](CCCCN)NC(=O)[C@H](Cc2c[nH]c3ccccc23)NC1=O
1.6 nM	179 nM	–	13 nM	57 nM	C[C@@H](O)[C@@H]1NC(=O)[C@H](CCCCN)NC(=O)[C@H](Cc2c[nH]c3ccccc23)NC(=O)[C@H](Cc2ccccc2)NC(=O)[C@H](Cc2ccccc2)NC(=O)[C@@H](NC(=O)[C@@H](N)Cc2ccc(O)cc2)CSSC[C@@H](C(=O)O)NC(=O)[C@H](Cc2ccccc2)NC1=O (H-YCFFWKTFC-OH; disulfide 2-9)
1.5 nM	> 1000 nM	> 1000 nM	–	–	CC(O)[C@@H]1NC(=O)[C@H](CCCCN)NC(=O)[C@H](Cc2c[nH]c3ccccc23)NC(=O)[C@H](Cc2ccc(N)cc2)NC(=O)C(Cc2ccccc2)NC(=O)C(NC(N)=O)CSSC[C@@H](C(=O)O)NC(=O)[C@H](Cc2ccccc2)NC1=O (single isomer, unassigned)
1 nM	52 nM	–	55 nM	16 nM	C[C@@H](O)[C@@H]1NC(=O)[C@H](CCCCN)NC(=O)[C@@H](Cc2c[nH]c3ccccc23)NC(=O)[C@H](Cc2ccccc2)NC(=O)[C@H](Cc2ccccc2)NC(=O)[C@@H](NC(N)=O)CSSC[C@@H](C(=O)O)NC(=O)[C@H](Cc2ccc(O)cc2)NC1=O (stereo in doubt)
0.51 nM	15.5 nM	4.8 nM	10.3 nM	8.2 nM	C[C@@H](O)[C@@H]1NC(=O)[C@H](CCCCN)NC(=O)[C@@H](Cc2c[nH]c3ccccc23)NC(=O)[C@H](Cc2ccccc2)NC(=O)[C@H](Cc2ccccc2)NC(=O)[C@@H](N)CSSC[C@@H](C(=O)O)NC(=O)[C@H](Cc2ccc(O)cc2)NC1=O (stereo in doubt)
1.3 nM	43 nM	24 nM	6.5 nM	10 nM	C[C@@H](O)[C@@H]1NC(=O)[C@H](CCCCN)NC(=O)[C@H](Cc2c[nH]c3ccccc23)NC(=O)[C@H](Cc2ccccc2)NC(=O)[C@H](Cc2ccccc2)NC(=O)[C@@H](N)CSSC[C@@H](C(=O)O)NC(=O)[C@H](Cc2ccc(O)cc2)NC1=O (stereo in doubt)
2.4 nM	–	> 1000 nM	> 1000 nM	–	C[C@@H]1NC(=O)[C@H](Cc2ccccc2)NC(=O)[C@@H](NC(=O)[C@H](Cc2ccc(O)cc2)NC(N)=O)CSSC[C@@H](C(=O)O)NC(=O)[C@H](Cc2ccccc2)NC(=O)[C@H]([C@@H](C)O)NC(=O)[C@H](CCCCN)NC(=O)[C@H](Cc2c[nH]c3ccccc23)NC1=O ({Tyr(Nα-carbamoyl)}-CFAWKTFC-OH; disulfide 1-8)
